Source: ChEMBL document CHEMBL1142154, “High-level vancomycin-resistant Staphylococcus aureus isolates associated with a polymicrobial biofilm” (2007)
≈ marks a conversion by molar mass, not a printed value.

Experiments:
Assay type in all cases: functional
[1] = system: Enterococcus faecalis; experiment: Antibacterial activity against Enterococcus faecalis isolate 5746
[2] = system: Staphylococcus aureus; experiment: Antibacterial activity against vancomycin-resistant Staphylococcus aureus isolate 2514
How it was run: (§1)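 MICs by broth microdilution in cation-adjusted Mueller-Hinton broth, following CLSI guidelines. Test isolates were clinical VRE (E. faecium), MRSA and VRSA recovered from patient sites or from nephrostomy tube biofilm. Biofilm isolates were obtained by PBS lumen washes of tube segments, dilution in Butterfield buffer and plating on selective and blood agars at 35°C for 24 to 48 h.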

[3] = system: Staphylococcus aureus; experiment: Antibacterial activity against vancomycin-resistant Staphylococcus aureus isolate 5734; how it was run: as §1
[4] = system: Staphylococcus aureus; experiment: Antibacterial activity against methicillin-resistant Staphylococcus aureus isolate 2513; how it was run: as §1
[5] = system: Enterococcus faecium; experiment: Antibacterial activity against Enterococcus faecium isolate 5751
[6] = system: Enterococcus faecium; experiment: Antibacterial activity against Enterococcus faecium isolate 2547; how it was run: as §1
[7] = system: Enterococcus faecalis; experiment: Antibacterial activity against Enterococcus faecalis isolate 5745
[8] = system: Enterococcus faecium; experiment: Antibacterial activity against Enterococcus faecium isolate 5753
[9] = system: Enterococcus faecalis; experiment: Antibacterial activity against Enterococcus faecalis isolate 5744
[10] = system: Enterococcus faecium; experiment: Antibacterial activity against Enterococcus faecium isolate 5749
[11] = system: Enterococcus faecium; experiment: Antibacterial activity against Enterococcus faecium isolate 5750
[12] = system: Staphylococcus aureus; experiment: Antibacterial activity against methicillin-resistant Staphylococcus aureus isolate 2530; how it was run: as §1
[13] = system: Staphylococcus aureus; experiment: Antibacterial activity against methicillin-resistant Staphylococcus aureus isolate 5735; how it was run: as §1
[14] = system: Staphylococcus aureus; experiment: Antibacterial activity against methicillin-resistant Staphylococcus aureus isolate 5739; how it was run: as §1
[15] = system: Staphylococcus aureus; experiment: Antibacterial activity against methicillin-resistant Staphylococcus aureus isolate 5733; how it was run: as §1
[16] = system: Enterococcus faecalis; experiment: Antibacterial activity against Enterococcus faecalis isolate 5742
[17] = system: Staphylococcus aureus; experiment: Antibacterial activity against methicillin-resistant Staphylococcus aureus isolate 5736; how it was run: as §1
[18] = system: Enterococcus faecalis; experiment: Antibacterial activity against Enterococcus faecalis isolate 5743
[19] = system: Enterococcus faecium; experiment: Antibacterial activity against Enterococcus faecium isolate 5752; how it was run: as §1
[20] = system: Staphylococcus aureus; experiment: Antibacterial activity against methicillin-resistant Staphylococcus aureus isolate 5737; how it was run: as §1
[21] = system: Staphylococcus aureus; experiment: Antibacterial activity against vancomycin-resistant Staphylococcus aureus isolate 595; how it was run: as §1

| Compound | MIC [1] [µg/mL] | MIC [2] [µg/mL] | MIC [3] [µg/mL] | MIC [4] [µg/mL] | MIC [5] [µg/mL] | MIC [6] [µg/mL] | MIC [7] [µg/mL] | MIC [8] [µg/mL] | MIC [9] [µg/mL] | MIC [10] [µg/mL] | MIC [11] [µg/mL] | MIC [12] [µg/mL] | MIC [13] [µg/mL] | MIC [14] [µg/mL] | MIC [15] [µg/mL] | MIC [16] [µg/mL] | MIC [17] [µg/mL] | MIC [18] [µg/mL] | MIC [19] [µg/mL] | MIC [21] [µg/mL] | also measured |
| --- | --- | --- | --- | --- | --- | --- | --- | --- | --- | --- | --- | --- | --- | --- | --- | --- | --- | --- | --- | --- | --- |
| CC[C@H]1OC(=O)[C@H](C)[C@@H](O[C@H]2C[C@@](C)(OC)[C@@H](O)[C@H](C)O2)[C@H](C)[C@@H](O[C@@H]2O[C@H](C)C[C@H](N(C)C)[C@H]2O)[C@](C)(O)C[C@@H](C)C(=O)[C@H](C)[C@@H](O)[C@]1(C)O [ERYTHROMYCIN] | > 8 | > 8 | > 8 | > 8 | > 8 | > 8 | > 8 | > 8 | > 8 | > 8 | > 8 | > 8 | > 8 | > 8 | > 8 | > 8 | > 8 | > 8 | > 8 | > 8 | MIC [20]: > 8 µg/mL |
| Cc1onc(-c2ccccc2)c1C(=O)N[C@@H]1C(=O)N2[C@@H]1SC(C)(C)[C@@H]2C(=O)O [OXACILLIN] | – | > 16 | > 16 | > 16 | – | – | – | – | – | – | – | > 16 | > 16 | > 16 | > 16 | – | > 16 | – | – | > 16 | MIC [20]: > 16 µg/mL |
| CO[C@H]1/C=C/O[C@@]2(C)Oc3c(C)c(O)c4c(O)c(c(/C=N/N5CCN(C)CC5)c(O)c4c3C2=O)NC(=O)/C(C)=C\C=C\[C@H](C)[C@H](O)[C@@H](C)[C@@H](O)[C@@H](C)[C@H](OC(C)=O)[C@@H]1C [RIFAMPIN] | 2 (≈ 2.43 µM) | – | – | – | > 4 | > 4 | 1 (≈ 1.22 µM) | > 4 | 0.5 (≈ 0.608 µM) | > 4 | 4 (≈ 4.86 µM) | – | – | – | – | 1 (≈ 1.22 µM) | – | 1 (≈ 1.22 µM) | > 4 | – | – |
| O=C(N[C@H](CO)[C@H](O)c1ccc([N+](=O)[O-])cc1)C(Cl)Cl [CHLORAMPHENICOL] | 16 (≈ 49.5 µM) | – | – | – | ≤ 2 | 8 (≈ 24.8 µM) | 8 (≈ 24.8 µM) | 4 (≈ 12.4 µM) | 16 (≈ 49.5 µM) | 4 (≈ 12.4 µM) | 8 (≈ 24.8 µM) | – | – | – | – | 8 (≈ 24.8 µM) | – | 8 (≈ 24.8 µM) | 8 (≈ 24.8 µM) | – | – |
| CN(C)c1ccc(O)c2c1C[C@H]1C[C@H]3[C@H](N(C)C)C(O)=C(C(N)=O)C(=O)[C@@]3(O)C(O)=C1C2=O [MINOCYCLINE] | 0.12 (≈ 0.262 µM) | – | – | – | 16 (≈ 35 µM) | 32 (≈ 69.9 µM) | 8 (≈ 17.5 µM) | 16 (≈ 35 µM) | 16 (≈ 35 µM) | 16 (≈ 35 µM) | 32 (≈ 69.9 µM) | – | – | – | – | 8 (≈ 17.5 µM) | – | 8 (≈ 17.5 µM) | 32 (≈ 69.9 µM) | – | – |
| CN[C@H](CC(C)C)C(=O)N[C@H]1C(=O)N[C@@H](CC(N)=O)C(=O)N[C@H]2C(=O)N[C@H]3C(=O)N[C@H](C(=O)N[C@H](C(=O)O)c4cc(O)cc(O)c4-c4cc3ccc4O)[C@H](O)c3ccc(c(Cl)c3)Oc3cc2cc(c3O[C@@H]2O[C@H](CO)[C@@H](O)[C@H](O)[C@H]2O[C@H]2C[C@](C)(N)[C@H](O)[C@H](C)O2)Oc2ccc(cc2Cl)[C@H]1O [VANCOMYCIN] | 2 (≈ 1.38 µM) | 32 (≈ 22.1 µM) | – | – | 256 (≈ 177 µM) | – | 2 (≈ 1.38 µM) | 256 (≈ 177 µM) | 2 (≈ 1.38 µM) | – | 256 (≈ 177 µM) | – | – | – | – | 2 (≈ 1.38 µM) | – | 2 (≈ 1.38 µM) | – | 64 (≈ 44.2 µM) | – |
| C[C@H]1COc2c(N3CCN(C)CC3)c(F)cc3c(=O)c(C(=O)O)cn1c23.C[C@H]1COc2c(N3CCN(C)CC3)c(F)cc3c(=O)c(C(=O)O)cn1c23.O [LEVOFLOXACIN] | – | 16 | 16 | 16 | – | – | – | – | – | – | – | 16 | 16 | 16 | 16 | – | 16 | – | – | 16 | MIC [20]: 16 µg/mL |
| CN(C)[C@@H]1C(O)=C(C(N)=O)C(=O)[C@@]2(O)C(O)=C3C(=O)c4c(O)cccc4[C@@](C)(O)[C@H]3C[C@@H]12 [TETRACYCLINE] | ≤ 0.5 | > 16 | 16 (≈ 36 µM) | ≤ 0.5 | > 16 | > 16 | > 16 | > 16 | > 16 | > 16 | > 16 | ≤ 0.5 | 8 (≈ 18 µM) | ≤ 0.5 | 8 (≈ 18 µM) | > 16 | 8 (≈ 18 µM) | > 16 | > 16 | > 16 | MIC [20]: ≤ 0.5 µg/mL |
| CC1(C)S[C@@H]2[C@H](NC(=O)Cc3ccccc3)C(=O)N2[C@H]1C(=O)O [PENICILLIN G] | 2 (≈ 5.98 µM) | – | – | – | 256 (≈ 766 µM) | 128 (≈ 383 µM) | 2 (≈ 5.98 µM) | 256 (≈ 766 µM) | 2 (≈ 5.98 µM) | 128 (≈ 383 µM) | 256 (≈ 766 µM) | – | – | – | – | 2 (≈ 5.98 µM) | – | 2 (≈ 5.98 µM) | 128 (≈ 383 µM) | – | – |
| GENTAMICIN | – | 64 | > 64 | < 4 | – | – | – | – | – | – | – | < 4 | 16 | > 64 | > 64 | – | > 64 | – | – | 32 | MIC [20]: > 64 µg/mL |
| C[C@H]1c2cccc(O)c2C(=O)C2=C(O)[C@]3(O)C(=O)C(C(N)=O)=C(O)[C@@H](N(C)C)[C@@H]3[C@@H](O)[C@@H]21.O [DOXYCYCLINE] | ≤ 0.25 | 4 | 8 | ≤ 0.25 | 16 | 16 | 4 | 8 | 8 | 8 | 16 | ≤ 0.25 | 4 | ≤ 0.25 | 4 | 4 | 4 | 4 | 16 | 4 | MIC [20]: 0.5 µg/mL |
| CCC[C@@H]1C[C@@H](C(=O)N[C@@H]([C@H]2O[C@H](SC)[C@H](O)[C@@H](O)[C@H]2O)[C@H](C)Cl)N(C)C1 [CLINDAMYCIN] | – | > 8 | > 8 | > 8 | – | – | – | – | – | – | – | ≤ 0.12 | > 8 | ≤ 0.12 | > 8 | – | > 8 | – | – | > 8 | MIC [20]: ≤ 0.12 µg/mL |
